The results in this text go back to ChEMBL document CHEMBL4477209, “Indole-2-carboxamide-based MmpL3 Inhibitors Show Exceptional Antitubercular Activity in an Animal Model of Tuberculosis Infection” (J Med Chem, 2016).

In data set [1] the target is T1, Nuclear receptor subfamily 1 group I member 3 (Homo sapiens, UniProt Q14994).
T1 sequence (Q14994 whole entry): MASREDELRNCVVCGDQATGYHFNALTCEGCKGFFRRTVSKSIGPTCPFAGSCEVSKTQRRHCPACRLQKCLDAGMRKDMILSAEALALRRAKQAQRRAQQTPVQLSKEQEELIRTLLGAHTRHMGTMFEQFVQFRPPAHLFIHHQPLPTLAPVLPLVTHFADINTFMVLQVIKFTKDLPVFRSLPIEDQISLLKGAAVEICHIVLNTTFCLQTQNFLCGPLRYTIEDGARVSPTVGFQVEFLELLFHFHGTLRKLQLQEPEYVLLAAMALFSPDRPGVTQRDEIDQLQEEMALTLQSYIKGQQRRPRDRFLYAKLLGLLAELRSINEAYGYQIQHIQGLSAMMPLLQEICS
The experiment in a line: Transactivation of CAR (unknown origin) assessed as upregulation of CYP2B6 at 0.1 to 1 microg/ml. Format: ADME. In a few lines: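 Nuclear receptor reporter-gene induction assay, with reporters coupled to PXR, CAR or AhR. Compound was tested at 0.1–1, 3 and 8 μg/mL. Positive controls were rifampin for PXR, CITCO for CAR and 3-methylcholanthrene for AhR.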

Data set [2] concerns Mycobacterium tuberculosis. The experiment in a line: Antimycobacterial activity against Mycobacterium tuberculosis H37Rv infected in BALB/c mouse model assessed as protection against mouse mortality at 12.5 to 100 mg/kg administered daily via oral gavage for 5 days per week measured after 14 to 28 days post dosage. It is filed as functional, organism-based.
Data set [3] can be described thus: Mutagenicity in Salmonella typhimurium TA98. It is filed as toxicity. The settings on record: salmonella enterica subsp. enterica serovar typhimurium.

Activity calls are given as the source filed them. The calls are words filed in the database; no cut-off is given here.

Regarding `C[C@@H]1[C@H]2C[C@@H](C[C@H]1NC(=O)c1cc3c(F)cc(F)cc3[nH]1)C2(C)C`, the Activity entry in data set [1] is listed as “Not Active”; in data set [3], “Non-Toxic”. Besides, the outcome in data set [2] was Active.
